ChEMBL document CHEMBL2390866, “Novel pyrimidoazepine analogs as serotonin 5-HT(2A) and 5-HT(2C) receptor ligands for the treatment of obesity” (Eur J Med Chem, 2013)

Experiments:
[1] = Ratio of drug level from brain to plasma in Sprague-Dawley rat at 10 mg/kg, iv measured at 2 hrs; assay type: ADME, organism-based; parameters: dose 10 mg/kg, route intravenous; conditions: read-out: BPR
In short: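 Rats fasted 12 h, then dosed orally by gavage or by bolus tail-vein injection at 2 ml/kg. Compound given as a 5 mg/ml solution in N-methyl-2-pyrrolidone/Tween 80/water (1:2:7). Samples taken at various times (n = 5) and stored at −70 °C. Plasma deproteinized with acetonitrile containing carbamazepine internal standard, then quantified by LC-MS/MS.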

Homo sapiens = species on record: Homo sapiens; experiment: Selectivity ratio of IC50 for human recombinant 5HT-2B receptor to IC50 for human recombinant 5HT-2A receptor
[2] = AUC (0 to infinity) in Sprague-Dawley rat at 10 mg/kg, iv; assay type: ADME, organism-based; parameters: time infinity, dose 10 mg/kg, route intravenous; conditions: plasma
Mus musculus [3] = experiment: Antiobesity activity in B6.V/J ob/ob mouse assessed as inhibition of body weight gain at 50 mg/kg, ip measured after 12 hrs relative to vehicle-treated control; assay type: functional; conditions: route intraperitoneal
Mus musculus [4] = experiment: Antiobesity activity in C57BL/6 mouse assessed as inhibition of body weight gain at 50 mg/kg, ip measured after 2 to 12 hrs relative to vehicle-treated control; assay type: functional; conditions: C57BL/6, ip, route intraperitoneal
Mus musculus [5] = experiment: Antiobesity activity in C57BL/6 mouse assessed as inhibition of food intake at 50 mg/kg, ip measured after 2 to 12 hrs relative to vehicle-treated control; assay type: functional; conditions: C57BL/6, ip, route intraperitoneal
In short: (§1)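 Male mice were acclimated 1 week at 23 ± 3 °C and 50 ± 20% humidity, then fasted 24 h. They were dosed once intraperitoneally with vehicle or compound: 50 mg/kg in C57BL/6, or 12.5, 25 or 50 mg/kg in B6.V-Lep^ob/J. Food intake was measured at 2, 6 and 12 h versus vehicle control.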

Mus musculus [6] = experiment: Antiobesity activity in B6.V/J ob/ob mouse assessed as inhibition of food intake at 25 mg/kg, ip measured up to 6 hrs relative to vehicle-treated control; assay type: functional; conditions: route intraperitoneal; in short: as §1
Mus musculus [7] = experiment: Antiobesity activity in B6.V/J ob/ob mouse assessed as inhibition of food intake at 25 mg/kg, ip measured up to 2 hrs relative to vehicle-treated control; assay type: functional; conditions: route intraperitoneal; in short: as §1
Mus musculus [8] = experiment: Antiobesity activity in B6.V/J ob/ob mouse assessed as change in heart weight at 50 mg/kg, po bid measured after 14 days (reference value: 0.150 +/- 0.003 g); assay type: functional

Compound `Cl.Clc1cccc(Nc2nc(Cc3ccccc3)nc3c2CCNCC3)c1` has a Kp at 2 h [1] of 9.33, a Ratio IC50 (Homo sapiens) of 4.2 and an AUC(0-inf) [2] of 1910 ng·h/mL. For the same compound, the inhibition in vivo at 50 mg/kg (Mus musculus [3]) was 80.2%, the inhibition in vivo at 50 mg/kg (Mus musculus [4]) was 84.8% and the inhibition in vivo at 50 mg/kg (Mus musculus [5]) was 76.6%. For the same compound, the inhibition in vivo at 25 mg/kg (Mus musculus [6]) was 90.2%, the inhibition in vivo at 25 mg/kg (Mus musculus [7]) was 99.8% and the Activity (Mus musculus [8]) was 0.17 g.
